From ChEMBL document CHEMBL1828530, “Quinonoid and phenazine compounds: synthesis and evaluation against H37Rv, rifampicin and isoniazid-resistance strains of Mycobacterium tuberculosis” (Eur J Med Chem, 2011) come the findings set out here.

Molecules are shown by their SMILES. ≈ marks a conversion by molar mass, not a printed value. Where only a bound is given, the exact number is not on record here.

Assay [1] deals with PBMC. The assay is described as follows: Cytotoxicity against human PBMC after 72 hrs by Alamar blue assay. It is filed as cell-based. Summed up:
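Human peripheral blood mononuclear cells; compounds (0.048–25) in DMSO (0.1%) added 24 h after plating, then 72 h exposure. Alamar Blue absorbance read at 570 and 595 nm, medium-alone blank subtracted at each wavelength; effect expressed as percentage of control absorbance; IC50 derived.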

For assay [2], the system named is Mycobacterium tuberculosis. Description: Antitubercular activity against Mycobacterium tuberculosis H37Rv after 9 days by resazurin reduction assay. The settings on record: 216 h. It is filed as functional. (The colour change of resazurin is a common sign of viable cells or microbes.)

In the case of `CCCC1=C(O)C(=O)c2ccccc2C1=O`, the IC50 in assay [1] was 97.8 µM. In assay [2], this compound came in with an MIC of 462 µM (≈ 100 µg/mL).
The matching figures for `CC(C)CCC1=C(O)C(=O)c2ccccc2C1=O`: more than 102 µM and 205 µM (≈ 50.1 µg/mL).
The matching figures for `C=CCc1c2[nH]c3ccccc3nc-2c2ccccc2c1=O`: 64.3 µM and 87.4 µM (≈ 25 µg/mL).
The matching figures for `CC(C)CC1=C(O)C(=O)c2ccccc2C1=O`: 93.5 µM and 217 µM (≈ 50.1 µg/mL).
In turn, `CC(C)CC1=C(O)C(=O)C2=C(CCCC2)C1=O` gave an IC50 in assay [1] of 64.2 µM. Further, in assay [2], the MIC turned out to be 107 µM (≈ 25 µg/mL).
As for `CC(C)CCC1=C(OC2(CCC(C)C)C(=O)c3ccccc3-c3nc4ccccc4nc32)C(=O)c2ccccc2C1=O` (centres undefined), the IC50 in assay [1] is more than 44.7 µM. Further, the MIC in assay [2] is more than 179 µM.
On to `CCCC1=C(OC2(CCC)C(=O)C3=C(CCCC3)c3nc4ccccc4nc32)C(=O)C2=C(CCCC2)C1=O` (centres undefined), for which the IC50 in assay [1] was more than 49 µM. The MIC in assay [2] is more than 196 µM.
As to `CO[C@H]1/C=C/O[C@@]2(C)Oc3c(C)c(O)c4c(O)c(c(/C=N/N5CCN(C)CC5)c(O)c4c3C2=O)NC(=O)/C(C)=C\C=C\[C@H](C)[C@H](O)[C@@H](C)[C@@H](O)[C@@H](C)[C@H](OC(C)=O)[C@@H]1C` [RIFAMPIN], the MIC in assay [2] was 0.12 µM (≈ 0.0988 µg/mL).
In assay [1], `CC(C)Cc1c2[nH]c3ccccc3nc-2c2ccccc2c1=O` had an IC50 of more than 82.7 µM. The MIC in assay [2] was more than 331 µM.
The matching figures for `CC(C)CC1=C(OC2(CC(C)C)C(=O)c3ccccc3-c3nc4ccccc4nc32)C(=O)c2ccccc2C1=O` (centres undefined): more than 47.1 µM and more than 188 µM.
In assay [1], `CCCC1=C(O)C(=O)C2=C(CCCC2)C1=O` showed an IC50 of 89.1 µM. For the same compound, in assay [2], the MIC came out at 227 µM (≈ 50 µg/mL).
On the same counts, the results for `CC(C)CCC1=C(O)C(=O)C2=C(CCCC2)C1=O` are 81.3 µM and 101 µM (≈ 25 µg/mL).
The matching figures for `C=CCC1=C(O)C(=O)c2ccccc2C1=O`: more than 117 µM and 467 µM (≈ 100 µg/mL).
On the same counts, the results for `CC(C)CCc1c2[nH]c3ccccc3nc-2c2c(c1=O)CCCC2` are more than 78 µM and 9.75 µM (≈ 3.12 µg/mL).
Regarding `CC(C)=CC1=C(O)C(=O)c2ccccc2C1=O`, in assay [1], the IC50 is more than 110 µM. Besides, the MIC in assay [2] was determined as 219 µM (≈ 50.1 µg/mL).
The matching figures for `CC(C)Cc1c2[nH]c3ccccc3nc-2c2c(c1=O)CCCC2`: more than 81.6 µM and more than 327 µM.
Turning to `CC(C)=Cc1c2[nH]c3ccccc3nc-2c2ccccc2c1=O`, the IC50 in assay [1] is 62 µM. In addition, in assay [2], the MIC is 83.3 µM (≈ 25 µg/mL).
Turning to `CC(C)CC1=C(OC2(CC(C)C)C(=O)C3=C(CCCC3)c3nc4ccccc4nc32)C(=O)C2=C(CCCC2)C1=O` (centres undefined), the IC50 in assay [1] is more than 46.4 µM. The compound also displayed an MIC in assay [2] of 92.8 µM (≈ 50 µg/mL).
Consider `C=CCC1=C(OC2(CC=C)C(=O)c3ccccc3-c3nc4ccccc4nc32)C(=O)c2ccccc2C1=O` (centres undefined), for which the IC50 in assay [1] is more than 50.1 µM. Moreover, in assay [2], the MIC was more than 201 µM.
On the same counts, the results for `CC(C)CCC1=C(OC2(CCC(C)C)C(=O)C3=C(CCCC3)c3nc4ccccc4nc32)C(=O)C2=C(CCCC2)C1=O` (centres undefined) are more than 44.9 µM and 176 µM (≈ 100 µg/mL).
The matching figures for `CCCC1=C(OC2(CCC)C(=O)c3ccccc3-c3nc4ccccc4nc32)C(=O)c2ccccc2C1=O` (centres undefined): more than 49.7 µM and more than 199 µM.
Consider `CC(C)CCc1c2[nH]c3ccccc3nc-2c2ccccc2c1=O`, for which the IC50 in assay [1] turned out to be 45.1 µM. Moreover, the MIC in assay [2] was determined as 19.8 µM (≈ 6.26 µg/mL).
The matching figures for `CC(C)=CCC1=C(OC2(CC=C(C)C)C(=O)c3ccccc3-c3nc4ccccc4nc32)C(=O)c2ccccc2C1=O` (centres undefined): more than 45.1 µM and more than 180 µM.
On the same counts, the results for `CC(C)=CCC1=C(O)C(=O)c2ccccc2C1=O` [LAPACHOL] are more than 103 µM and 207 µM (≈ 50.1 µg/mL).
Consider `NNC(=O)c1ccncc1` [ISONIAZID], for which, in assay [2], it took 0.145 µM (≈ 0.0199 µg/mL) to inhibit growth (MIC).
For the compound `CCCc1c2[nH]c3ccccc3nc-2c2c(c1=O)CCCC2`, the IC50 in assay [1] is more than 85.5 µM.

By IC50 is commonly meant the concentration at which inhibition is half-maximal. A low value points to greater potency in that assay. As a reminder, the MIC is the lowest concentration that inhibits growth of the organism. A lower MIC goes with inhibition by little substance.
